Screens as filed in PubChem BioAssay.
S1P3 agonist: agonists of human S1P3 receptor; Q99500; S1P3 NFAT-BLA reporter cells, agonism, FRET ratio; relative to 1 µM S1P, basal subtracted; activation, % at 4.5 µM; actives 0.1% (n = 60,000); AID 373;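 active = activation above the screen-wide mean plus 3 SD, cut at about 4.5% in these data, passing the limit was not always enough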
Target sequence (Q99500 whole entry, looked up): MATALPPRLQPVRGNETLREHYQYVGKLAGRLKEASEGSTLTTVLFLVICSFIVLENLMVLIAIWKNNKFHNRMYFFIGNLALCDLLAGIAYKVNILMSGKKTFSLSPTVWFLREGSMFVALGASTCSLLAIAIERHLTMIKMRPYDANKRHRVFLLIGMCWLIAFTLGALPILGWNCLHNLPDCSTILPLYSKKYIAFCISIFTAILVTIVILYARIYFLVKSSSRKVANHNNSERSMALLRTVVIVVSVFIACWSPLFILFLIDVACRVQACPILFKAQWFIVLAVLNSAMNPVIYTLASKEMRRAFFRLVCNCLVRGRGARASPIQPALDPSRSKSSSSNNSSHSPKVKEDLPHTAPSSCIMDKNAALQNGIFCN
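Assay system: stable CHO line with human S1P3, Gα16, NFAT-BLA reporter; Detection: FRET β-lactamase substrate fluorescence, excitation 405 nm, 460/535 nm emission ratio, background-subtracted; Read-out: percent activation versus median 1 µM S1P response, basal-subtracted, per plate; Incubation: cells plated overnight, compound 4 h 37 °C, substrate 2 h RT.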
5HT1a antag: blocks the human serotonin 5-HT1a receptor; P08908; CHO 5-HT1a Ga15 NFAT-bla reporter, antagonist mode; inhibition, % at 10 µM; actives 0.68% (n = 62,000);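 active = inhibition above the mean of all tested compounds plus 3 SD, cut at about 43% in these data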;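 note: receptor stimulated by 5-CT agonist at 100 nM near EC80; beta-lactamase reporter measured by ratiometric fluorescence of a cleavable substrate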
5HT1a ag: agonists of human 5-HT1a serotonin receptor. P08908. CHO 5-HT1a Ga15 NFAT-bla reporter, FRET ratio; 0% basal, 100% maximal reference agonist. activation, % at 10 µM. actives 0.56% (n = 65,000). AID 567;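 active = activation above the screen-wide mean activation plus 3 SD, cut at about 19% in these data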
5HT1E antag: antagonists of human 5-HT1E serotonin receptor; P28566; CHO 5-HT1E Ga15 NFAT-bla reporter, FRET, antagonist; inhibition, % at 6 µM; actives 0.99% (n = 65,000); AID 571;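 active = inhibition above a set limit, the mean inhibition across every tested compound plus 3 SD, cut at about 29% in these data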;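 note: signal is the 460 over 535 nm emission ratio of beta-lactamase substrate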
S1P1 ag-PAM: activates or potentiates agonism at human S1P1 receptor; S1P1 CRE-bla cells, forskolin, beta-lactamase FRET, potentiator mode; S1P1 agonist co-added at EC20, 2 nM; 100% = saturating reference agonist, 0% = basal; activation, % at 9.5 µM; actives 0.57% (n = 56,000); AID 449;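 active = activation above a cutoff set at the mean activation of all tested compounds plus 3 SD, cut at about 54% in these data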;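 note: forskolin at 4 µM as EC80 and the EC20 agonist is SEW2871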
HTR1E agonist: agonists of human 5-HT1E serotonin receptor; P28566; CHO 5-HT1E Ga15 NFAT-bla reporter, FRET; 0% DMSO wells, 100% control agonist wells; activation, % at 6 µM; actives 0.69% (n = 65,000);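 active = activation above a set limit, the screen-wide mean activation plus 3 SD, cut at about 8.5% in these data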
Large screens that a line does not name were inactive. A selection: hits, their analogues and other compounds. The true share with any hit is near 3%.

COc1ccc(C(=O)OCCNC(=O)c2c(Cl)nc3ccccn23)cc1	5HT1E antag 35
CCOC(=O)C1C(=O)Nc2nc3ccccc3n2C1C(C)C (configuration not stated)	none
CSc1cccc(NC(=O)Nc2ccccc2)c1	HTR1E agonist 10.1
Cc1nc2cc(NC(=O)COc3ccc(C#N)cc3)ccc2n1-c1ccccc1	none
Cc1cccc(-c2nnc3n2N=C(c2ccccc2Br)CS3)c1	5HT1E antag 31
COc1ccc(Cl)cc1-c1nc(-c2ccc(NC(=O)c3ccncc3)cc2)no1	none
CCOc1ccccc1-c1nnc(SCC(=O)NC2CC3CCC2C3)n1CC (configuration not stated)	HTR1E agonist 11
CCOC(=O)c1c(-c2ccc(C)o2)csc1N	none
COc1ccc(NC(=O)C(NS(=O)(=O)c2ccc3c(c2)CCCN3C(C)=O)C(C)C)c(OC)c1 (configuration not stated)	HTR1E agonist 17
COc1ccc(-c2nc(C#N)c(N3CCCCCC3)o2)cc1OC	none
CSc1nc(N2CCOCC2)c2c3c(sc2n1)CCC3	5HT1E antag 29
Cc1cccc(-c2cc3nc4c(c(N5CCC6(CC5)OCCO6)n3n2)CCCC4)c1	none
CC1C(O)=C(c2nc3ccccc3[nH]2)C(=N)N1c1ccccc1 (configuration not stated)	none (no result: S1P1 ag-PAM)
CCSc1nnc(Cc2cc(=O)[nH]c(=O)[nH]2)n1-c1cc(C)ccc1C	none
CCc1ccc(-c2nc(-c3ccncc3)no2)cc1	S1P1 ag-PAM 76.0
Cc1ccc(C(=O)OCc2nnc(-c3ccccc3)o2)o1	none
CN1Cc2cc(C(=O)c3cc(Cl)cc(CSc4ncccn4)c3O)cnc2NC1=O	5HT1a antag 60.3, 5HT1E antag 79.8
Cc1ccc(-c2nnc(N3CCCCC3)c3ccccc23)cc1S(=O)(=O)N1CCN(C)CC1	5HT1E antag 31
O=c1c2ccccc2nc(SCc2cn3ccsc3n2)n1-c1ccc(F)cc1	5HT1E antag 37.2
CCN1C(=O)N(C)C(N(O)C(=O)NC)C1(C)C (configuration not stated)	none
C[C@H](NC(=O)Nc1ccc2c(c1)OCCO2)C(=O)O	none
COc1ccc(-c2nnc(SCc3nnc(-c4ccc(Cl)cc4)o3)n2-c2ccccc2)cc1	none
Cc1cccc2cc(C#N)c(NCCNS(=O)(=O)c3ccc4c(c3)OCCO4)nc12	none
CC(=O)Nc1cccc(NC(=O)CSc2nnc(Cc3cccn3C)n2CCc2ccccc2)c1	none
Cn1cccc1Cc1nnc(SCC(=O)Nc2ccc3c(c2)OCO3)n1-c1ccc(F)cc1	none
CC(C)Cn1c(N)c(C(=O)COC(=O)c2ccc3c(c2)OCCO3)c(=O)n(C)c1=O	none
O=C(COC(=O)CCC(=O)c1ccc2c(c1)OCCO2)NCc1ccc2c(c1)OCO2	none
CCCNCC(O)COc1ccccc1C(=O)CCc1ccccc1 (configuration not stated)	none (no result: 5HT1a antag)
COc1ccc(-c2cc(C(=O)N3CCN(C(c4ccccc4)c4ccccc4)CC3)no2)cc1OC	none
N#Cc1cn(-c2ccccc2)nc1-c1ccccc1	5HT1E antag 34
Cc1nc2ccccc2c2oc(C(=O)NCc3ccccn3)cc12	5HT1a ag 34
O=C(O)CCC(=O)N1CCN(c2nc3ccccc3s2)CC1	HTR1E agonist 15
O=C(c1cc(-c2ccccc2)on1)N1CCN(C(=O)c2ccco2)CC1	none
Fc1cccc(-c2cc3nc4c(c(N5CCOCC5)n3n2)CCCC4)c1	5HT1E antag 30.1
O=C(NCC(=O)N(Cc1cccs1)C(C(=O)NC1CCCC1)c1ccncc1)c1ccco1 (configuration not stated)	none
Cn1ccnc1C(O)c1cc(C(C)(C)C)c(O)c(C(C)(C)C)c1 (configuration not stated)	none
CN(C)CCCN1c2ccccc2Sc2ccc(C(F)(F)F)cc21	HTR1E agonist 11.7 (no result: 5HT1a antag)
Cn1c(=O)n(CCc2ccccc2)c(=O)c2c1nc1n2CCCN1c1ccc(F)cc1	none
O=C(CSc1nnc(Cc2csc(Nc3cccc(Cl)c3)n2)o1)N1CCc2ccccc21	S1P1 ag-PAM 78
c1csc(CCNc2ncnc3sc4c(c23)CCC4)c1	S1P1 ag-PAM 153
CCC(Oc1ccccc1)C(=O)N1CCN(c2ccccn2)CC1 (configuration not stated)	none (no result: S1P1 ag-PAM)
O=C(NCCc1c[nH]c2ccccc12)c1ccc(S(=O)(=O)NCc2ccco2)cc1	HTR1E agonist 12.8 (no result: S1P3 agonist, S1P1 ag-PAM)
CCOC(=O)c1ccc(NC(=O)Nc2ccc3c4c(cccc24)C(=O)N3CC)cc1	5HT1E antag 30.3
